{"data": "Assay results gathered from unrelated publications", "pknB": "Serine/threonine-protein kinase PknB (pknB, Mycobacterium tuberculosis, UniProt P9WI81)", "1-deoxy-D-xylulose 5-phosphate reductoisomerase": "1-deoxy-D-xylulose 5-phosphate reductoisomerase (Mycobacterium tuberculosis, UniProt P9WNS1)", "ENAH": "Protein enabled homolog (ENAH, UniProt Q8N8S7)", "DPP4": "Dipeptidyl peptidase 4 (DPP4, Homo sapiens, UniProt P27487)", "note": "Protocols differ between the studies behind these lines. pIC50, pKd, pKi: −log10 of the molar value."}
{"Compound": "CN1[C@H]2CC[C@@H]1[C@@H](c1cc(-c3ccccc3)no1)[C@H](OC(c1ccc(F)cc1)c1ccc(F)cc1)C2", "target": "Transporter (Slc6a2, Rattus norvegicus, UniProt Q63380)", "assay": "ligand displacement, radioligand", "setting": "cell membranes", "endpoint": "pKi", "value": 6.38}
{"Compound": "CC(C)(C)OC(=O)N1CCN(c2ccc(Nc3nccc(-c4ccccc4)n3)cc2C(F)(F)F)CC1", "target": "pknB", "assay": "enzyme activity, inhibitor", "endpoint": "pIC50", "value": "< 4.70"}
{"Compound": "CC(=O)N(O)CCC(c1ccc(-c2cccc(C)c2)cc1)P(=O)(O)O (centres unmarked)", "target": "1-deoxy-D-xylulose 5-phosphate reductoisomerase", "assay": "enzyme activity, inhibitor, absorbance", "setting": "pH 7.5", "endpoint": "pIC50", "value": 5.62}
{"Compound": "CC(=O)N[C@@H](CO)C(=O)N[C@@H](Cc1ccccc1)C(=O)N[C@@H](CCC(=O)O)C(=O)N[C@@H](Cc1ccccc1Cl)C(=O)N1CCC[C@H]1C(=O)N1CCC[C@H]1C(=O)N1CCC[C@H]1C(=O)N1CCC[C@H]1C(=O)N[C@H](C(=O)N[C@@H](CCC(=O)O)C(=O)N[C@@H](CC(=O)O)C(=O)N[C@@H](CC(=O)O)C(=O)N[C@@H](CC(C)C)C(N)=O)[C@@H](C)O", "target": "ENAH", "assay": "binding, fluorescence", "endpoint": "pKd", "value": 5.84}
{"Compound": "CC(C)[C@H](N)C(=O)N1CCC[C@H]1C(=O)N[C@H](C(=O)N1CCC[C@H]1C(=O)NCC(=O)O)C(C)C", "target": "DPP4", "assay": "enzyme activity, inhibitor, absorbance", "setting": "pH 8", "endpoint": "pIC50", "value": 4.07}
{"Compound": "CC(=O)N[C@@H](CO)C(=O)N[C@@H](Cc1ccccc1)C(=O)N[C@@H](CCC(=O)O)C(=O)N[C@@H](Cc1ccccc1Cl)C(=O)N1CCC[C@H]1C(=O)N1CCC[C@H]1C(=O)N1CCC[C@H]1C(=O)N1CCC[C@H]1C(=O)O", "target": "ENAH", "assay": "binding, fluorescence", "endpoint": "pKd", "value": 5.34}
{"Compound": "CC(=O)N(O)CCC(c1ccc(-c2c(C)noc2C)cc1)P(=O)(O)O (centres unmarked)", "target": "1-deoxy-D-xylulose 5-phosphate reductoisomerase", "assay": "enzyme activity, inhibitor, absorbance", "setting": "pH 7.5", "endpoint": "pIC50", "value": 4.67}
{"Compound": "CC(C)[C@H](N)C(=O)N1CCC[C@H]1C(=O)N[C@H](C(=O)N1CCC[C@H]1C(=O)N[C@@H](Cc1ccc(O)cc1)C(=O)O)C(C)C", "target": "DPP4", "assay": "enzyme activity, inhibitor, absorbance", "setting": "pH 8", "endpoint": "pIC50", "value": 4.09}
{"Compound": "COc1cccc(-c2ccnc(Nc3ccc(N4CCN(C(=O)OC(C)(C)C)CC4)c(C(F)(F)F)c3)n2)c1", "target": "pknB", "assay": "enzyme activity, inhibitor", "endpoint": "pIC50", "value": "< 4.70"}
{"Compound": "CC(=O)N(O)CCC(c1ccc(-c2ccsc2)cc1)P(=O)(O)O (centres unmarked)", "target": "1-deoxy-D-xylulose 5-phosphate reductoisomerase", "assay": "enzyme activity, inhibitor, absorbance", "setting": "pH 7.5", "endpoint": "pIC50", "value": 5.24}
{"Compound": "CC(C)[C@H](N)C(=O)N1CCC[C@H]1C(=O)N[C@H](C(=O)N1CCC[C@H]1C(=O)N[C@H](C(=O)O)[C@@H](C)O)C(C)C", "target": "DPP4", "assay": "enzyme activity, inhibitor, absorbance", "setting": "pH 8", "endpoint": "pIC50", "value": 3.88}
